No end group written: not given here.
Experiments:
[1] = test system: cancer cells (BGC‐823, PG and HT‐29); test: Fluorescence visualization for entry of peptides; format: cell-based, human; settings: BGC‐823, PG and HT‐29 cells, 25 μg/mL FITC‐conjugated peptide, 3 h, fixed, DAPI
In short: (§1)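 Test peptide FITC-conjugated, or FITC-TAT cell-penetrating peptide, each at 25 μg/mL, applied for 3 h. HUVEC were isolated in-house. BGC-823, PG and HT-29 were grown in RPMI-1640 with 10% FBS at 37°C in 5% CO2. Cells were then fixed in 4% paraformaldehyde, permeabilized with 0.1% NP-40 in PBS, nuclei stained with DAPI (5 ng/mL), washed three times in PBS, and imaged by confocal microscopy.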

HUVEC = test: Fluorescence visualization for entry of peptides; format: cell-based, human; settings: 25 μg/mL FITC‐conjugated peptide, 3 h, fixed, DAPI
In short: as §1

[2] = previous studies; cited from earlier work
[3] = Pre‐clinical toxicology study; format: in vivo, mouse, rat and monkey
[4] = test system: subintestinal vein vessels (SIV) of zebrafish; test: Transgenic zebrafish embryo angiogenesis assay; format: in vivo; settings: doses of the angiogenesis test

N=C(N)NCCC[C@H](NC(=O)CNC(=S)Nc1ccc2c(c1)C(=O)OC21c2ccc(O)cc2Oc2cc(O)ccc21)C(=O)N[C@@H](CCCCN)C(=O)N[C@@H](CCCCN)C(=O)N[C@@H](CCCNC(=N)N)C(=O)N[C@@H](CCCNC(=N)N)C(=O)N[C@@H](CCC(N)=O)C(=O)N[C@@H](CCCNC(=N)N)C(=O)N[C@@H](CCCNC(=N)N)C(=O)N[C@@H](CCCNC(=N)N)C(=O)NCC(=O)N[C@@H](Cc1ccc(O)cc1)C(=O)O [FITC‐labeled TAT peptide]
entry into cells (confocal fluorescence) [1]: entered | entry into cells (confocal fluorescence) (HUVEC): entered

ADSGEGDFLAEGGGVR [FpA]
anti‐angiogenesis activity of synthetic peptide [2]: inactive

ADSGEGDFLAEGGGVRGPRVVERH [alphastatin]
anti‐angiogenesis activity of synthetic peptide [2]: showed anti‐angiogenesis activity

DSGEGDFLAEGGGVR [fibrinostatin]
side effects in toxicology study ([3]; pre‐clinical animal models, GLP standards, data not shown): no observable side effects | margin of safety ([3]; single‐dose acute toxicity testing and repeated‐dose chronic toxicity study in the mouse, rat and monkey): wide margin of safety | toxicity to zebrafish [4]: no tocixity

— article PMC4714678 (Cancer Science, 2015)
